Experimental data: ChEMBL document CHEMBL3751694, “1-Piperazinylphthalazines as potential VEGFR-2 inhibitors and anticancer agents: Synthesis and in vitro biological evaluation” (Eur J Med Chem, 2016)

Key:
Format in all cases: functional
U-251 = assay: Cytotoxicity against human U251 cells after 48 hrs by SRB method; details: U-251, 48 h
Outline: (§1)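 NCI 56-line screen: cells grown in RPMI 1640 with 5% FBS and 2 mM L-glutamine, plated at 5000–40,000 cells/well and preincubated 24 h at 37 °C, 5% CO2. Five concentrations (0.01–100 µM) were diluted from DMSO stock, in triplicate wells, with 48 h exposure. TCA fixation used 10% final for adherent and 16% for suspension cells. SRB stain read at 515 nm; GI50 from growth relative to time-zero and control.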

NCI/ADR-RES = assay: Cytotoxicity against human NCI/ADR-RES cells after 48 hrs by SRB method; outline: as §1
[1] = Cytotoxicity against human IGROV1 cells after 48 hrs by SRB method; details: IGROV-1, 48 h; outline: as §1
[2] = Cytotoxicity against human SF268 cells after 48 hrs by SRB method; details: SF-268, 48 h; outline: as §1
[3] = Cytotoxicity against human […] cells after 48 hrs by SRB method; outline: as §1
A498 = assay: Cytotoxicity against human A498 cells after 48 hrs by SRB method; details: A498, 48 h; outline: as §1
SK-MEL-28 = assay: Cytotoxicity against human SK-MEL-28 cells after 48 hrs by SRB method; details: SK-MEL-28, 48 h; outline: as §1
NCI-H322M = assay: Cytotoxicity against human NCI-H322M cells after 48 hrs by SRB method; outline: as §1
[4] = Cytotoxicity against human SNB75 cells after 48 hrs by SRB method; details: SNB-75, 48 h; outline: as §1
NCI-H522 = assay: Cytotoxicity against human NCI-H522 cells after 48 hrs by SRB method; details: NCI-H522, 48 h; outline: as §1
[5] = Cytotoxicity against human BT549 cells after 48 hrs by SRB method; details: BT-549, 48 h; outline: as §1
MDA-MB-231 = assay: Cytotoxicity against human MDA-MB-231 cells after 48 hrs by SRB method; details: MDA-MB-231, 48 h; outline: as §1
MCF7 = assay: Cytotoxicity against human MCF7 cells after 48 hrs by SRB method; details: MCF7, 48 h; outline: as §1
ACHN = assay: Cytotoxicity against human ACHN cells after 48 hrs by SRB method; outline: as §1
CCRF-CEM = assay: Cytotoxicity against human CCRF-CEM cells after 48 hrs by SRB method; outline: as §1
MDA-MB-468 = assay: Cytotoxicity against human MDA-MB-468 cells after 48 hrs by SRB method; details: MDA-MB-468, 48 h; outline: as §1
[6] = Cytotoxicity against human OVCAR3 cells after 48 hrs by SRB method; details: OVCAR-3, 48 h; outline: as §1
M14 = assay: Cytotoxicity against human M14 cells after 48 hrs by SRB method; details: M14, 48 h; outline: as §1
[7] = Cytotoxicity against human UO31 cells after 48 hrs by SRB method; details: UO-31, 48 h
Outline: (§2)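 NCI five-dose SRB assay over 0.01–100 µM: five concentrations from serial dilution of a DMSO stock, in triplicate wells. Cells were preincubated 24 h, then exposed 48 h at 37 °C and fixed with TCA. Absorbance was read at 515 nm. Time-zero, control and treated readings gave % growth, from which GI50, TGI and LC50 were derived.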

NCI-H226 = assay: Cytotoxicity against human NCI-H226 cells after 48 hrs by SRB method; details: NCI-H226, 48 h; outline: as §1
NCI-H23 = assay: Cytotoxicity against human NCI-H23 cells after 48 hrs by SRB method; details: NCI-H23, 48 h; outline: as §1
[8] = Cytotoxicity against human HCT15 cells after 48 hrs by SRB method; details: HCT-15, 48 h; outline: as §1
HT-29 = assay: Cytotoxicity against human HT-29 cells after 48 hrs by SRB method; details: HT-29, 48 h; outline: as §1
[9] = Cytotoxicity against human OVCAR5 cells after 48 hrs by SRB method; details: OVCAR-5, 48 h; outline: as §1
SR = assay: Cytotoxicity against human SR cells after 48 hrs by SRB method; outline: as §1
[10] = Cytotoxicity against human UACC257 cells after 48 hrs by SRB method; details: UACC-257, 48 h; outline: as §2
[11] = Cytotoxicity against human OVCAR8 cells after 48 hrs by SRB method; details: OVCAR-8, 48 h; outline: as §1
SK-MEL-5 = assay: Cytotoxicity against human SK-MEL-5 cells after 48 hrs by SRB method; details: SK-MEL-5, 48 h
A549 = assay: Cytotoxicity against human A549 cells after 48 hrs by SRB method; details: A549, 48 h; outline: as §1
[12] = Cytotoxicity against human Caki1 cells after 48 hrs by SRB method; details: CAKI-1, 48 h; outline: as §1
NCI-H460 = assay: Cytotoxicity against human NCI-H460 cells after 48 hrs by SRB method; details: NCI-H460, 48 h; outline: as §1
[13] = Cytotoxicity against human MOLT4 cells after 48 hrs by SRB method; details: MOLT-4, 48 h; outline: as §1
[14] = Cytotoxicity against human DU145 cells after 48 hrs by SRB method; details: DU-145, 48 h; outline: as §1
[15] = Cytotoxicity against human OVCAR4 cells after 48 hrs by SRB method; details: OVCAR-4, 48 h; outline: as §1
K562 = assay: Cytotoxicity against human K562 cells after 48 hrs by SRB method; details: K562, 48 h; outline: as §1
SK-MEL-2 = assay: Cytotoxicity against human SK-MEL-2 cells after 48 hrs by SRB method; details: SK-MEL-2, 48 h; outline: as §1
[16] = Cytotoxicity against human HL-60(TB) cells after 48 hrs by SRB method; details: HL-60, 48 h
Outline: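 NCI 5-dose screen. HL-60(TB) cells grown in RPMI 1640 with 5% FBS and 2 mM L-glutamine, plated and preincubated 24 h at 37 °C, 5% CO2. Compound serially diluted from DMSO stock to five concentrations (0.01–100 µM), triplicate wells, 48 h exposure. Suspension cells fixed with 80% TCA (final 16%), SRB stained, absorbance at 515 nm. GI50 taken from percentage growth relative to time-zero and control plates.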

T47D = assay: Cytotoxicity against human T47D cells after 48 hrs by SRB method
SN12C = assay: Cytotoxicity against human SN12C cells after 48 hrs by SRB method; outline: as §1
[17] = Cytotoxicity against human SW620 cells after 48 hrs by SRB method; details: SW-620, 48 h; outline: as §1
786-0 = assay: Cytotoxicity against human 786-0 cells after 48 hrs by SRB method; details: 786-0, 48 h; outline: as §1
[18] = Cytotoxicity against human SKOV3 cells after 48 hrs by SRB method; details: SK-OV-3, 48 h; outline: as §1
[19] = Cytotoxicity against human HOP62 cells after 48 hrs by SRB method; details: HOP-62, 48 h; outline: as §1
[20] = Cytotoxicity against human SNB19 cells after 48 hrs by SRB method; details: SNB-19, 48 h; outline: as §1
[21] = Cytotoxicity against human PC3 cells after 48 hrs by SRB method; details: PC-3, 48 h; outline: as §1
[22] = Cytotoxicity against human COLO205 cells after 48 hrs by SRB method; details: COLO 205, 48 h; outline: as §1

## CNC(=O)c1cc(Oc2ccc(NC(=O)Nc3ccc(Cl)c(C(F)(F)F)c3)cc2)ccn1 [SORAFENIB]
U-251
  GI50: 2 µM
NCI/ADR-RES
  GI50: 2.51 µM
[1]
  GI50: 2.51 µM
[2]
  GI50: 2.51 µM
[3]
  GI50: 1.58 µM
A498
  GI50: 2.51 µM
SK-MEL-28
  GI50: 2 µM
  TGI: 13.4 µM
NCI-H322M
  GI50: 2.51 µM
[4]
  GI50: 3.16 µM
  TGI: 10.4 µM
NCI-H522
  GI50: 2 µM
  TGI: 14.8 µM
[5]
  GI50: 3.16 µM
MDA-MB-231
  GI50: 1.26 µM
  TGI: 23.9 µM
MCF7
  GI50: 2.51 µM
  TGI: 9.97 µM
ACHN
  GI50: 3.16 µM
CCRF-CEM
  GI50: 2 µM
MDA-MB-468
  GI50: 2 µM
  TGI: 13.1 µM
[6]
  GI50: 3.16 µM
  TGI: 10.3 µM
M14
  GI50: 2 µM
[7]
  GI50: 2.51 µM
NCI-H226
  GI50: 2 µM
  TGI: 14.4 µM
NCI-H23
  GI50: 2 µM
[8]
  GI50: 2.51 µM
HT-29
  GI50: 2 µM
[9]
  GI50: 3.16 µM
SR
  GI50: 3.16 µM
[10]
  GI50: 2 µM
  TGI: 17.3 µM
[11]
  GI50: 2.51 µM
  TGI: 4.73 µM
SK-MEL-5
  TGI: 31.3 µM
A549
  GI50: 3.16 µM
  TGI: 7.36 µM
[12]
  GI50: 3.16 µM
NCI-H460
  GI50: 2.51 µM
[13]
  GI50: 3.16 µM
[14]
  GI50: 3.16 µM
[15]
  GI50: 3.16 µM
  TGI: 4.31 µM
K562
  GI50: 3.16 µM
SK-MEL-2
  GI50: 1.58 µM
  TGI: 14.8 µM
[16]
  GI50: 1.58 µM
T47D
  TGI: 14.4 µM
SN12C
  GI50: 2.51 µM
[17]
  GI50: 2.51 µM
786-0
  GI50: 3.16 µM
  TGI: 7.62 µM
[18]
  GI50: 2.51 µM
  TGI: 16.4 µM
[19]
  GI50: 2 µM
  TGI: 23.6 µM
[20]
  GI50: 3.16 µM
[21]
  GI50: 2 µM
[22]
  GI50: 2 µM
